Reference: publication PMC11754507 (Ophthalmology Science, 2024)

Experiments:
[1] = test system: systemic C3 activation (alternative pathway); details: serum concentration threshold for inhibition of systemic C3 activation; cited from earlier work
[2] = type: in vivo, human; details: intravitreal
In short: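 Serum levels pooled from 4 clinical studies in adults with GA or nAMD, after single intravitreal 4, 10 or 20 mg or 15 mg monthly or every other month. LLOQ 0.10 μg/mL; BLQ samples (>20%) handled by M3 method. Vitreous dose compartment, first-order absorption into one serum compartment, first-order elimination; stepwise covariates (forward α=0.05, backward α=0.001); half-lives are median empirical Bayes estimates.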

[3] = test system: systemic C3 activation (classical pathway); details: serum concentration threshold for inhibition of systemic C3 activation; cited from earlier work
[4] = median empirical Bayes estimated

pegcetacoplan
half-maximal effective concentration [EC50], alternative pathway [1]: 2.77 µg/mL
VC/F, Transformed Estimate ([2]; apparent volume of the central serum compartment, 261 patients with GA or nAMD): 1.83 L
half-life based on the slowest rate process [2]: approximately 2 weeks
absorption half-life (vitreous-to-serum) [2, 4]: 314 h
elimination half-life (serum) [2, 4]: 108 h
KA, Transformed Estimate ([2]; vitreous-to-serum absorption rate constant, 261 patients with GA or nAMD): 0.0528 day⁻¹
EC50, classical pathway [3]: 5.90 µg/mL
